Screening data: PubChem, Broad Institute
SIRT5 block – SIRT5 desuccinylase inhibitors, primary screen, biochemical, fluorescence imaging, single point, set 5; 330,000 tested, 1.1% active; Purified SirT5, succinyl-peptide AMC, trypsin-coupled fluorescence; inhibition, % at 15 µM; in the data active = inhibition above about 15%
Target sequence (Q9NXA8 whole entry, looked up): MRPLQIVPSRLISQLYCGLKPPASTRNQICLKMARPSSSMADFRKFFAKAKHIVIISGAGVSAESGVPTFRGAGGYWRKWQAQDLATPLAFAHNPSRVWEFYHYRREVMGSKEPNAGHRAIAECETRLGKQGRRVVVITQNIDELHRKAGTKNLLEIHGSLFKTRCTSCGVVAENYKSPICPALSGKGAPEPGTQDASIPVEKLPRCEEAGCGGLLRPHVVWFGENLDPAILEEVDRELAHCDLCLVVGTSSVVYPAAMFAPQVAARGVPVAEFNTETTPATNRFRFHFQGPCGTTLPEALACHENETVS
rRNA inh HTS – reduced GFP signal of wild-type E. coli, primary screen, bacterial rRNA inhibitor project, GFP/RFP fluorescence, OD600, single point | AID 720706, 2013 | GFP signal change (wild-type ribosome), % (no concentration beside the values) | E. coli WT GFP vs humanized-ribosome RFP mutants, 24 h; active compounds read low; DMSO median 0, no signal -100 | 350,000 tested, 1.6% active;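 active = significant combined selectivity score with lowered wild-type GFP, culture density cut under 30%, mutant RFP and density less affected; inactive = any of these conditions unmet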
F508del corr – F508del CFTR correction, initial screen, CFBE line, single point. AID 720511, 2013. 350,000 tested, 0.36% active. activity (quench increase), % at 7.58 µM. CFBE cells, YFP halide quenching; stimulated with forskolin plus potentiator P3; % fluorescence drop versus neutral controls;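 active = mean added fluorescence quench of at least 8% versus neutral control, with both replicates also reaching 8%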;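 also: cells transiently co-express mutant CFTR-F508del with the halide-sensitive YFP; corrector assay measuring rescue of mutant channel to the surface after 24 h compound exposure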
S100A4 inh HTS – inhibitors of S100A4-myosin IIA peptide binding, primary screen, biochemical, fluorescence polarization, TAMRA-MyoIIA peptide; Protein S100-A4 (Homo sapiens), P26447; inhibition, % at 10.7 µM; 360,000 tested, 0.14% active;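 active = mean inhibition of at least 70% across replicates, with every replicate also reaching that level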
Target sequence (P26447 whole entry, looked up): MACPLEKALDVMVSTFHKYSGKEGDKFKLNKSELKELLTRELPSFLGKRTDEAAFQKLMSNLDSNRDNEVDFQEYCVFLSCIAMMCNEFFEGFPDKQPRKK
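Test system: S100A4 monomer protein; Medium: HEPES pH 7.2 with CaCl2, KCl, NaCl, DTT, Triton; Probe or stimulus: TAMRA-labelled myosin IIA heavy-chain peptide probe, 5 nM; Doses: one dose per compound; Times: polarization read 5 min after assay mix addition, stable 5–60 min; Benchmarks: neutral control DMSO, positive control TFP.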
ERAP1 inh – human ERAP1 aminopeptidase inhibitors, primary screen, biochemical, single point, plate reader; Endoplasmic reticulum aminopeptidase 1 (Homo sapiens), Q9NZ08; recombinant ERAP1, Leu-AMC fluorescence, 60 min; inhibition, % at 10.7 µM; 340,000 tested, 0.15% active; AID 652197, 2013;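 active = mean replicate inhibition of at least 30%, or all replicates individually reaching that 30% level; inactive = mean below 30% and not every replicate reaching it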;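 also: 0% = neutral control wells and 100% = L-leucinethiol positive control wells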
Starred values were filed as active, the others as inactive; . = no result shown; ! = a repeat was not active. Hits are enriched below; roughly 3.1% of the tested compounds scored in any of these assays.

SMILES | SIRT5 block | rRNA inh HTS | F508del corr | S100A4 inh HTS | ERAP1 inh
CCOCCOC(=O)COC(=O)c1ccccc1NC(=O)c1ccccc1 | -4 | -21 | 11* | 2 | 0
Cc1cc(C(=O)OCC(=O)NCCc2ccc(S(N)(=O)=O)cc2)c2ccccc2n1 | -4 | 3 | 3 | -7 | -4
CCOC(=O)C1(C)CCCN(C(=O)c2cccc(C#N)c2)C1 (stereo unspecified) | 15* | 10 | 0 | -2 | 0
CO[C@@H]1CC[C@H]2CCOc3c(C#N)cccc3C(=O)N(C)C[C@H](C)C(=O)N(C)C[C@H]1O2 | 13 | 2 | -3 | 122* | 0
O=C(N/N=C/c1ccccn1)c1cc(-c2ccc(Br)s2)[nH]n1 | 18* | 4 | 0 | 0 | -1
Cc1nc(NC(=O)C2CC2)sc1C | 22* | 0 | . | -4 | 3
C[C@H](NC(=O)C[C@@H]1CC[C@H](NC(=O)C2CCOCC2)[C@@H](CO)O1)c1ccccc1 | 4 | 1 | -1 | 111* | 1
Cc1cc(Br)cn2c(Cc3cccc(F)c3)c(-c3ccc(F)cc3)nc12 | -2 | -22 | -1 | -4 | 1
O=C(C[C@H]1C[C@@H]2c3cc(NC(=O)NC4CCCCC4)ccc3O[C@@H]2[C@@H](CO)O1)NCc1ccccn1 | -3 | -2 | -1 | 9 | -2
CN1C[C@H]2[C@@H](c3ccccc31)[C@H](CO)N2C(=O)CN1CCOCC1 | 0 | 1 | -3 | 4 | -1
Cc1nc2ccccc2n1C1CC(=O)N(N(C)C)C1=O (stereo unspecified) | -2 | 12 | -3 | 1 | 4
C[C@H](CO)N1C[C@H](C)[C@@H](CN(C)S(C)(=O)=O)Oc2ccc(NS(=O)(=O)c3ccc(Cl)cc3)cc2CC1=O | -4 | 1 | 0 | -3 | -1
COC(=O)c1ccc(CNC(=O)Cn2cnnn2)cc1 | -5 | 7 | 2 | -19 | -2
COc1ccccc1-c1ccc2c(c1)O[C@H](CN(C)S(=O)(=O)c1ccc(C)cc1)[C@H](C)CN([C@H](C)CO)S2(=O)=O | 4 | 2 | 1 | 28 | -8
O=C(Nc1ccccc1F)N[C@@H]1CC[C@H](CCNS(=O)(=O)c2ccc(F)cc2)O[C@@H]1CO | 5 | -3 | 2 | -18 | -3
Cc1nn(-c2ccc(F)cc2)c2nc(N)c(C#N)c(-c3ccc(O)c(O)c3)c12 | 0 | -18* | 4 | -6 | 3
COC(=O)[C@]12CCCCC=C1N(Cc1ccccc1)C(=O)[C@H](CC(=O)NCc1ccc(OC)c(OC)c1)C2 | 1 | -20* | 0 | -1 | .
CCOC(=O)c1cc2ccc3ccccc3c2oc1=O | 24* | -23 | . | 1 | -466
Cc1occc1C(=O)N/N=C/c1c(O)ccc2ccccc12 | -1 | 4 | 10* | -8 | 1
CN1CCN(C(=O)C[C@H]2C[C@H]3c4cc(NC(=O)NC5CCCCC5)ccc4O[C@H]3[C@H](CO)O2)CC1 | -6 | 3 | -4 | 2 | -2
CO[C@H]1CN(C)C(=O)c2cc(NC(=O)Nc3ccc(F)cc3)ccc2OC[C@H](C)NC[C@H]1C | -1 | -1 | -2 | 5 | 0
C[C@H](CO)N1C[C@H](C)[C@H](CN(C)Cc2ccc(-c3ccccc3)cc2)Oc2ccc(NC(=O)CCCCCC(=O)Nc3ccccc3N)cc2C1=O | 23* | 2 | 2 | 0 | 1
C[C@H](CO)N1C[C@H](C)[C@@H](CN(C)CC2CCCCC2)Oc2ccc(NS(=O)(=O)c3ccc(F)cc3)cc2CC1=O | 16* | 8 | -2 | 1 | 1
COc1ccc2ccccc2c1/C=N/NC(=O)c1nnn(-c2nonc2N)c1CN(C)C | 1 | -2 | -6 | -1 | 0
Nc1nc(SCc2ccccc2)c2ncn(Cc3ccccc3)c2n1 | . | -17* | -1 | 1 | 2
SMILES | SIRT5 block | rRNA inh HTS | F508del corr | S100A4 inh HTS | ERAP1 inh
O/N=C\c1ccc(-c2ccccc2)o1 | -2 | -1 | 4 | -1 | -1
COc1ccc(C2/C=C\CN(Cc3ccncc3)CC(=O)N2Cc2ccc(F)cc2)cc1 (stereo unspecified) | 16* | -12 | 1 | 5 | 3
Cc1ccc(Nc2nc(-c3sc(C)nc3C)cs2)cc1 | -1 | 0 | 19* | 3 | -3
C[C@]12c3[nH]c4ccccc4c3CCN1C(=O)C(CC(=O)NCc1cccc(C(F)(F)F)c1)C[C@@H]2C(=O)N1CCOCC1 (stereo partly specified) | 2 | -4 | -2 | 3 | 0
COCC#Cc1ccc2c(c1)O[C@@H](CN(C)S(=O)(=O)c1cccc(F)c1)[C@H](C)CN([C@H](C)CO)S2(=O)=O | 2 | -5 | -1 | 5 | -3
CCCCNC(=O)C(=O)Nc1ccc2c(c1)N(S(=O)(=O)c1cccs1)CCC2 | 1 | 2 | 11* | -3 | -2
C[C@@H]1CCCCO[C@H](CN(C)S(=O)(=O)c2cccs2)[C@H](C)CN([C@@H](C)CO)C(=O)c2cc(NC(=O)CCCN(C)C)ccc2O1 | -4 | -1 | 0 | 7 | 0
Cc1cc(N2CCN(C)CC2)nc2ccc(NC(=S)N3CCCCCC3)cc12 | 20* | 1 | 0 | 1 | .
CCOC(=O)c1cc(-c2cc(OC)c(OC)c(OC)c2)nc2c1c(=O)[nH]c(=O)n2Cc1ccccc1 | 20* | 19 | 0 | -4 | 0
C[C@@H]1CN([C@@H](C)CO)C(=O)Cc2cc(NC(=O)CCN3CCOCC3)ccc2O[C@@H]1CN(C)C(=O)Nc1ccccc1 | . | 4 | 1 | . | .
O=C(COc1ccccc1Br)c1ccc(O)cc1O | 1 | -42* | -2 | -4 | 3
C[C@@H]1CN([C@H](C)CO)C(=O)Cc2cc(NS(=O)(=O)c3ccccc3)ccc2O[C@H]1CN(C)C(=O)Nc1cccc2ccccc12 | 7 | 5 | 1 | -5 | -2
C[C@@H]1CCCCO[C@H](CN(C)S(=O)(=O)c2ccc(F)cc2)[C@H](C)CN([C@@H](C)CO)C(=O)c2cc(N(C)C)ccc2O1 | 2 | -2 | -1 | 5 | -7
COc1ccccc1NC(=O)N1CC(=O)N2[C@H](C1)[C@H](c1ccc(-c3ccc(C)cc3)cc1)[C@@H]2CO | -3 | 2 | 0 | 17 | 0
O=C(Nc1ccc(F)cc1)N[C@@H]1CC[C@@H](CCn2cc(-c3ccccc3F)nn2)O[C@@H]1CO | 2 | 1 | 1 | -1 | -2
COc1cc(NC(=O)c2csc(N)n2)cc(C(=O)Nc2cccc(C(F)(F)F)c2)c1 | -1 | -48 | 8.0*! | -5 | 0
COCC(=O)Nc1ccc2c(c1)C(=O)N(C)C[C@@H](OC)[C@H](C)CN(Cc1ccccn1)[C@H](C)CO2 | 23* | 4 | -3 | 3 | -3
